{"data": "Published values pooled from the literature", "organism": "Nakaseomyces glabratus", "note": "Each line is one published result; the experiments were not run side by side."}
{"SMILES": "OC(Cn1cncn1)(Cn1cncn1)c1ccc(F)cc1F", "observed": "microbial growth", "method": "broth dilution", "strain": "MY1381", "quantity": "MIC50", "value": "4 µg/mL"}
{"SMILES": "CCCCCCCCCCN1CCN(CC(O)(Cn2cncn2)c2ccc(Cl)cc2Cl)CC1 (centres unmarked)", "observed": "microbial growth", "method": "broth dilution", "strain": "ATCC2001", "time": "48 h", "quantity": "MIC", "value": "0.975 µg/mL"}
{"SMILES": "COc1ccccc1-n1cc(Cn2c(C(=O)O)nc3ccccc3c2=O)nn1", "observed": "microbial growth", "method": "broth dilution", "strain": "ATCC90030", "time": "24 h", "quantity": "IC50", "value": "29.4 µg/mL"}
{"SMILES": "CCCCCCCCCCCCCN1CCN(CC(O)(Cn2cncn2)c2ccc(F)cc2F)CC1 (centres unmarked)", "observed": "microbial growth", "method": "broth dilution", "strain": "ATCC2001", "time": "48 h", "quantity": "MIC", "value": "0.975 µg/mL"}
{"SMILES": "CCCCCCCOc1c(OC)cc(NC(C)CCCN)c2nc(C(C)(C)C)cc(C)c12 (centres unmarked)", "observed": "microbial growth", "strain": "ATCC90030", "quantity": "IC50", "value": "4.3 µg/mL"}
{"SMILES": "CCOC(=O)c1nc2ccccc2c(=O)n1Cc1cn(-c2cccc([N+](=O)[O-])c2)nn1", "observed": "microbial growth", "method": "broth dilution", "strain": "ATCC90030", "time": "24 h", "quantity": "IC50", "value": "354 µg/mL"}
{"SMILES": "CCCCCCCCN1CCNCC1", "observed": "microbial growth", "method": "broth dilution", "strain": "ATCC2001", "time": "48 h", "quantity": "MIC", "value": "> 31.3 µg/mL"}
{"SMILES": "CCOC(=O)c1nc2ccccc2c(=O)n1Cc1cn(-c2ccccc2[N+](=O)[O-])nn1", "observed": "microbial growth", "method": "broth dilution", "strain": "ATCC90030", "time": "24 h", "quantity": "IC50", "value": "272 µg/mL"}
{"SMILES": "CC[C@H](C)C[C@H](C)CCCCCCCCC(=O)N[C@H]1C[C@@H](O)[C@@H](NCCN)NC(=O)[C@@H]2[C@@H](O)CCN2C(=O)[C@H]([C@H](O)CCN)NC(=O)[C@H]([C@H](O)[C@@H](O)c2ccc(O)cc2)NC(=O)[C@@H]2C[C@@H](O)CN2C(=O)[C@H]([C@@H](C)O)NC1=O", "observed": "microbial growth", "method": "broth dilution", "strain": "ATCC2001", "time": "48 h", "quantity": "MIC", "value": "0.06 µg/mL"}
{"SMILES": "O=C(O)c1nc2ccccc2c(=O)n1Cc1cn(-c2cccc([N+](=O)[O-])c2)nn1", "observed": "microbial growth", "method": "broth dilution", "strain": "ATCC90030", "time": "24 h", "quantity": "IC50", "value": "487 µg/mL"}
{"SMILES": "CCCCCOc1c(OC)cc(NC(C)CCCNC(=O)C(N)CC(C)C)c2nc(C(C)(C)C)ccc12 (centres unmarked)", "observed": "microbial growth", "strain": "ATCC90030", "quantity": "IC50", "value": "11.3 µg/mL"}
{"SMILES": "CCCCCCCCCCCCN1CCNCC1", "observed": "microbial growth", "method": "broth dilution", "strain": "ATCC2001", "time": "48 h", "quantity": "MIC", "value": "1.95 µg/mL"}
{"SMILES": "C=CCCCCCCCCCCCC(O)CC(O)CO (centres unmarked)", "observed": "microbial growth", "method": "broth dilution", "strain": "ATCC90030", "quantity": "IC50", "value": "> 200 µg/mL"}
{"SMILES": "CCCCCCOc1c(OC)cc(NC(C)CCCNC(=O)C(N)Cc2cnc[nH]2)c2nc(C(C)(C)C)ccc12 (centres unmarked)", "observed": "microbial growth", "method": "broth dilution", "strain": "ATCC90030", "quantity": "MIC", "value": "20 µg/mL"}
{"SMILES": "O=C(O)c1nc2ccccc2c(=O)n1Cc1cn(-c2ccc(Cl)cc2)nn1", "observed": "microbial growth", "method": "broth dilution", "strain": "ATCC90030", "time": "24 h", "quantity": "IC50", "value": "517 µg/mL"}
{"SMILES": "COc1ccc(-c2cc(OC)cc(C(C)C#Cc3c(C)nc(N)nc3N)c2)cc1 (centres unmarked)", "observed": "microbial growth", "method": "resazurin", "quantity": "MIC", "value": "3.1 µg/mL"}
{"SMILES": "CCCCCOc1c(OC)cc(NC(C)CCCNC(=O)C(N)CCCNC(=N)N)c2nc(C(C)(C)C)ccc12 (centres unmarked)", "observed": "microbial killing", "strain": "ATCC90030", "quantity": "MFC", "value": "20 µg/mL"}
{"SMILES": "Cc1cccc(-n2cc(Cn3c(C(=O)O)nc4ccccc4c3=O)nn2)c1", "observed": "microbial growth", "method": "broth dilution", "strain": "ATCC90030", "time": "24 h", "quantity": "IC50", "value": "245 µg/mL"}
{"SMILES": "CCCCCN1CCN(CC(O)(Cn2cncn2)c2ccc(F)cc2F)CC1 (centres unmarked)", "observed": "microbial growth", "method": "broth dilution", "strain": "ATCC2001", "time": "48 h", "quantity": "MIC", "value": "> 31.3 µg/mL"}
{"SMILES": "CCCCOc1c(OC)cc(NC(C)CCCN)c2nc(C(C)(C)C)cc(C)c12 (centres unmarked)", "observed": "microbial killing", "strain": "ATCC90030", "quantity": "MFC", "value": "> 20 µg/mL"}
{"SMILES": "O=C(O)c1nc2ccccc2c(=O)n1Cc1cn(-c2cccc(F)c2)nn1", "observed": "microbial growth", "method": "broth dilution", "strain": "ATCC90030", "time": "24 h", "quantity": "IC50", "value": "262 µg/mL"}
{"SMILES": "CCCCCCCCCCCN1CCNCC1", "observed": "microbial growth", "method": "broth dilution", "strain": "ATCC2001", "time": "48 h", "quantity": "MIC", "value": "7.8 µg/mL"}
{"SMILES": "CCCCCCOc1c(OC)cc(NC(C)CCCN)c2nc(C(C)(C)C)ccc12 (centres unmarked)", "observed": "microbial growth", "strain": "ATCC90030", "quantity": "IC50", "value": "11.5 µg/mL"}
{"SMILES": "OC(Cn1cncn1)(Cn1cncn1)c1ccc(F)cc1F", "observed": "microbial killing", "strain": "ATCC2001", "quantity": "MFC", "value": "> 64 µg/mL"}
{"SMILES": "CCCCCCCCCN1CCN(CC(O)(Cn2cncn2)c2ccc(F)cc2F)CC1 (centres unmarked)", "observed": "microbial growth", "method": "broth dilution", "strain": "ATCC2001", "time": "48 h", "quantity": "MIC", "value": "3.9 µg/mL"}
{"SMILES": "C[C@@H]1[C@H](O)[C@@H](C)/C=C/C=C/C=C/C=C/C=C/C=C/C=C/[C@H](O[C@@H]2O[C@H](C)[C@@H](O)[C@H](N)[C@@H]2O)C[C@@H]2O[C@](O)(C[C@@H](O)C[C@@H](O)[C@H](O)CC[C@@H](O)C[C@@H](O)CC(=O)O[C@H]1C)C[C@H](O)[C@H]2C(=O)O", "observed": "microbial growth", "strain": "ATCC90030", "quantity": "IC50", "value": "0.31 µg/mL"}
{"SMILES": "CCOC(=O)c1nc2ccccc2c(=O)n1Cc1cn(-c2ccccc2C)nn1", "observed": "microbial growth", "method": "broth dilution", "strain": "ATCC90030", "time": "24 h", "quantity": "IC50", "value": "351 µg/mL"}
{"SMILES": "CCCCCCOc1c(OC)cc(NC(C)CCCN)c2nc(C(C)(C)C)cc(C)c12 (centres unmarked)", "observed": "microbial killing", "strain": "ATCC90030", "quantity": "MFC", "value": "20 µg/mL"}
{"SMILES": "C[C@@H]1[C@H](O)[C@@H](C)/C=C/C=C/C=C/C=C/C=C/C=C/C=C/[C@H](O[C@@H]2O[C@H](C)[C@@H](O)[C@H](N)[C@@H]2O)C[C@@H]2O[C@](O)(C[C@@H](O)C[C@@H](O)[C@H](O)CC[C@@H](O)C[C@@H](O)CC(=O)O[C@H]1C)C[C@H](O)[C@H]2C(=O)O", "observed": "microbial killing", "strain": "ATCC90030", "quantity": "MFC", "value": "1.35 µM"}
